ChEMBL document CHEMBL1158679, “Synthetic analogues of irlbacholine: a novel antifungal plant metabolite isolated from Irlbachia alata” (1999)
Converted amounts (≈) assume the structure as drawn.

How the values were obtained:
Assay type in all cases: functional
Cryptococcus neoformans [1] = assay: Antifungal activity against Cryptococcus neoformans 96-69 by standard microdilution method
Candida albicans [2] = assay: Antifungal activity against Candida albicans 572-27 by standard microdilution method
Summary of the method: (§1)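 Minimum inhibitory concentration measured by standard broth microdilution in 96-well microplates against the named yeast strain.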

Candida albicans [3] = assay: Antifungal activity against Candida albicans ATCC 10259 by standard microdilution method; summary of the method: as §1
Cryptococcus neoformans [4] = assay: Antifungal activity against Cryptococcus neoformans ATCC 36556 by standard microdilution method; summary of the method: as §1
Aspergillus fumigatus = assay: Antifungal activity against Aspergillus fumigatus ATCC 13073 by standard microdilution method
Summary of the method: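 MIC read from a 96-well microplate broth microdilution run by the standard method, with Sabouraud dextrose broth as the medium for A. fumigatus ATCC 13073.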

Candida albicans [5] = assay: Antifungal activity against Candida albicans B311 by standard microdilution method; summary of the method: as §1

MIC (Cryptococcus neoformans [1]) [µg/mL] | MIC (Candida albicans [2]) [µg/mL] | MIC (Candida albicans [3]) [µg/mL] | MIC (Cryptococcus neoformans [4]) [µg/mL] | MIC (Aspergillus fumigatus) [µg/mL] | MIC (Candida albicans [5]) [µg/mL] | SMILES
> 500 | > 500 | > 500 | 500 (≈ 811 µM) |  |  | C[N+](C)(C)CCOP(=O)([O-])OCCCCCCCCCCCCCCCCCCOP(=O)([O-])OCC[N+](C)(C)C
15.6 (≈ 24.2 µM) | > 500 | > 500 | 15.6 (≈ 24.2 µM) |  |  | C[N+](C)(C)CCOP(=O)([O-])OCCCCCCCCCCCCCCCCCCCCOP(=O)([O-])OCC[N+](C)(C)C
125 (≈ 249 µM) | 250 (≈ 497 µM) | 250 (≈ 497 µM) | 62.5 (≈ 124 µM) | > 500 | 250 (≈ 497 µM) | O=P(O)(O)OCCCCCCCCCCCCCCCCCCCCCCOP(=O)(O)O
62.5 | 125 | 250 | 62.5 | > 500 | 250 | CCCCCCCCCCCCCCCCOP(=O)(O)O [HEXADECYL DIHYDROGEN PHOSPHATE]
0.5 | 1 | 0.5 | 0.5 |  | 1 | CCCCCCCCCCCCCCCCOP(=O)(O)OCC[N+](C)(C)C.[Cl-]
500 | 500 | 500 | 250 |  | 500 | CCCCCCCCCCCCCCCCCCCCCCOP(=O)(O)OCC[N+](C)(C)C.[Cl-]
500 (≈ 698 µM) | > 500 | > 500 | 500 (≈ 698 µM) |  |  | O=P(O)(OCCBr)OCCCCCCCCCCCCCCCCCCCCCCOP(=O)(O)OCCBr
125 (≈ 299 µM) | 250 (≈ 598 µM) | 125 (≈ 299 µM) | 62.5 (≈ 149 µM) | > 500 | 250 (≈ 598 µM) | O=P(O)(O)OCCCCCCCCCCCCCCCCOP(=O)(O)O
0.5 | 1 | 0.5 | 0.5 | 3.1 | 1 | C[N+](C)(C)CCOP(=O)(O)OCCCCCCCCCCCCCCCCCl.[Cl-]
250 (≈ 469 µM) | 500 (≈ 939 µM) | 500 (≈ 939 µM) | 250 (≈ 469 µM) |  | 500 (≈ 939 µM) | C[N+](C)(C)CCOP(=O)([O-])OCCCCCCCCCCCCOP(=O)([O-])OCC[N+](C)(C)C
0.5 | 3.9 | 7.8 | 1 |  | 7.8 | C[N+](C)(C)CCOP(=O)(O)OCCCCCCCCCCCCCCCl.[Cl-]
125 (≈ 516 µM) | 250 (≈ 1030 µM) | 125 (≈ 516 µM) | 62.5 (≈ 258 µM) | > 500 | 250 (≈ 1030 µM) | CCCCCCCCCCCCCCCCO [CETYL ALCOHOL]
125 (≈ 198 µM) | 125 (≈ 198 µM) | 62.5 (≈ 98.8 µM) | 62.5 (≈ 98.8 µM) |  | 125 (≈ 198 µM) | O=P(O)(OCCBr)OCCCCCCCCCCCCCCCCOP(=O)(O)OCCBr
250 (≈ 446 µM) | 250 (≈ 446 µM) | 250 (≈ 446 µM) | 250 (≈ 446 µM) |  | 250 (≈ 446 µM) | C[N+](C)(C)CCOP(=O)([O-])OCCCCCCCCCCCCCCOP(=O)([O-])OCC[N+](C)(C)C
62.5 (≈ 242 µM) | 250 (≈ 967 µM) | 125 (≈ 484 µM) | 62.5 (≈ 242 µM) | > 500 | 250 (≈ 967 µM) | OCCCCCCCCCCCCCCCCO
125 (≈ 212 µM) | 125 (≈ 212 µM) | 125 (≈ 212 µM) | 125 (≈ 212 µM) | 25 (≈ 42.5 µM) | 250 (≈ 425 µM) | C[N+](C)(C)CCOP(=O)([O-])OCCCCCCCCCCCCCCCCOP(=O)([O-])OCC[N+](C)(C)C
> 500 | > 500 | > 500 | > 500 | > 500 | > 500 | OCCCCCCCCCCCCCCCCCCCCCCO
7.8 (≈ 11.1 µM) | 62.5 (≈ 89.2 µM) | 31.2 (≈ 44.5 µM) | 3.9 (≈ 5.56 µM) |  | 62.5 (≈ 89.2 µM) | C[N+](C)(C)CCOP(=O)([O-])OCCCCCCCCCCCCCCCCCCCCCCCCOP(=O)([O-])OCC[N+](C)(C)C
0.5 (≈ 0.743 µM) | 1 (≈ 1.49 µM) | 1.25 (≈ 1.86 µM) | 0.04 (≈ 0.0594 µM) | 0.08 (≈ 0.119 µM) | 1 (≈ 1.49 µM) | C[N+](C)(C)CCOP(=O)([O-])OCCCCCCCCCCCCCCCCCCCCCCOP(=O)([O-])OCC[N+](C)(C)C
0.5 | 0.5 | 1.25 | 0.04 | 0.08 | 0.5 | C[N+](C)(C)CCOP(=O)([O-])OCCCCCCCCCCCCCCCCCCCCCCOP(=O)([O-])OCC[N+](C)(C)C.Cl

SMILES | MIC (Cryptococcus neoformans [1]) [µg/mL] | MIC (Candida albicans [2]) [µg/mL] | MIC (Candida albicans [3]) [µg/mL] | MIC (Cryptococcus neoformans [4]) [µg/mL] | MIC (Aspergillus fumigatus) [µg/mL] | MIC (Candida albicans [5]) [µg/mL]
O=P(OCCCCCCCCCCCCCCCCCCCCCCOP(=O)(Oc1ccccc1)Oc1ccccc1)(Oc1ccccc1)Oc1ccccc1 | 125 (≈ 155 µM) | 250 (≈ 310 µM) | 125 (≈ 155 µM) | 125 (≈ 155 µM) | > 500 | 250 (≈ 310 µM)
O=P(OCCCCCCCCCCCCCCCCOP(=O)(Oc1ccccc1)Oc1ccccc1)(Oc1ccccc1)Oc1ccccc1 | 125 (≈ 173 µM) | 250 (≈ 346 µM) | 125 (≈ 173 µM) | 62.5 (≈ 86.5 µM) | > 500 | 250 (≈ 346 µM)
